# ChEMBL document CHEMBL5303300, “EUbOPEN Chemogenomics Library - Multiplex” (2023)
# “And” between values parts separate entries of the source, which are not always exact repeats. Identical values can stand only once.
# Columns and labels:
# Type in all cases: toxicity, cell-based
# HEK-293T = experiment: Multiplex assay against HEK293T; settings: human, number of replicates 2
# Method in brief: (§1)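 Four dyes were applied at seeding to live cells: Hoechst33342, BioTracker Green Microtubule Cytoskeleton Dye, MitoTracker Red and Annexin V Alexa Fluor 680. Imaging after compound addition used a CQ1 microscope at 37°C and 5% CO2. CellPathfinder machine-learning gating then sorted cells into Hoechst high-intensity objects or normal cells, normal cells into healthy, pyknosed or fragmented nuclei, and pyknosed cells into mitotic or apoptotic, with tubulin, mitochondrial-mass and membrane-permeability phenotypes given as per cents of healthy-nucleus cells.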
# U2OS = experiment: Multiplex assay against U2OS; settings: human, number of replicates 2; method in brief: as §1
# Fibroblast = experiment: Multiplex assay against human fibroblast; settings: number of replicates 2; method in brief: as §1
# [1] = 12 h, 1 µM, compound concentration 1 uM
# [2] = 12 h, 10 µM, compound concentration 10 uM
# [3] = 24 h, 1 µM, compound concentration 1 uM
# [4] = 24 h, 10 µM, compound concentration 10 uM
# [5] = 48 h, 1 µM, compound concentration 1 uM
# [6] = 48 h, 10 µM, compound concentration 10 uM
compound,measurement,setting,value
CC1=C(C)C(=O)C(C(CCCCCC(=O)O)c2ccccc2)=C(C)C1=O (stereo unspecified) [SERATRODAST],Population Apoptotic (%),HEK-293T; [1],63% and 56%
same,Population Fragmented Nuclei (%),HEK-293T; [1],4% and 5%
same,Population Healthy Nuclei (%),HEK-293T; [1],78% and 82%
same,Population Hoechst High Intensity Objects (%),HEK-293T; [1],12% and 8%
same,Population Membrane Permeable-Phenotype (%),HEK-293T; [1],2% and 0%
same,Population Mitochondria Different-Phenotype (%),HEK-293T; [1],18% and 13%
same,Population Mitotic Cells (%),HEK-293T; [1],36% and 43%
same,Population Normal (%),HEK-293T; [1],87% and 91%
same,Population Pyknosed Nuclei (%),HEK-293T; [1],17% and 12%
same,Population Tubulin-Different-Phenotype (%),HEK-293T; [1],49% and 39%
same,Total Cell Count,HEK-293T; [1],511 and 624
same,Population Apoptotic (%),HEK-293T; [2],47% and 51%
same,Population Fragmented Nuclei (%),HEK-293T; [2],4% and 5%
same,Population Healthy Nuclei (%),HEK-293T; [2],87% and 85%
same,Population Hoechst High Intensity Objects (%),HEK-293T; [2],7%
same,Population Membrane Permeable-Phenotype (%),HEK-293T; [2],4% and 2%
same,Population Mitochondria Different-Phenotype (%),HEK-293T; [2],8% and 11%
same,Population Mitotic Cells (%),HEK-293T; [2],52% and 48%
same,Population Normal (%),HEK-293T; [2],92%
same,Population Pyknosed Nuclei (%),HEK-293T; [2],7% and 9%
same,Population Tubulin-Different-Phenotype (%),HEK-293T; [2],39% and 43%
same,Total Cell Count,HEK-293T; [2],857 and 708
same,Population Apoptotic (%),HEK-293T; [3],52% and 55%
same,Population Fragmented Nuclei (%),HEK-293T; [3],6% and 7%
same,Population Healthy Nuclei (%),HEK-293T; [3],79% and 81%
same,Population Hoechst High Intensity Objects (%),HEK-293T; [3],9%
same,Population Membrane Permeable-Phenotype (%),HEK-293T; [3],1%
same,Population Mitochondria Different-Phenotype (%),HEK-293T; [3],3%
same,Population Mitotic Cells (%),HEK-293T; [3],47% and 44%
same,Population Normal (%),HEK-293T; [3],90%
same,Population Pyknosed Nuclei (%),HEK-293T; [3],13% and 10%
same,Population Tubulin-Different-Phenotype (%),HEK-293T; [3],19% and 16%
same,Total Cell Count,HEK-293T; [3],827 and 1038
same,Population Apoptotic (%),HEK-293T; [4],28% and 42%
same,Population Fragmented Nuclei (%),HEK-293T; [4],8% and 7%
same,Population Healthy Nuclei (%),HEK-293T; [4],86%
same,Population Hoechst High Intensity Objects (%),HEK-293T; [4],9% and 6%
same,Population Membrane Permeable-Phenotype (%),HEK-293T; [4],6% and 3%
same,Population Mitochondria Different-Phenotype (%),HEK-293T; [4],3% and 4%
same,Population Mitotic Cells (%),HEK-293T; [4],71% and 57%
same,Population Normal (%),HEK-293T; [4],90% and 93%
same,Population Pyknosed Nuclei (%),HEK-293T; [4],4% and 6%
same,Population Tubulin-Different-Phenotype (%),HEK-293T; [4],29% and 35%
same,Total Cell Count,HEK-293T; [4],1313 and 975
same,Population Apoptotic (%),HEK-293T; [5],22% and 13%
same,Population Fragmented Nuclei (%),HEK-293T; [5],15% and 14%
same,Population Healthy Nuclei (%),HEK-293T; [5],81% and 83%
same,Population Hoechst High Intensity Objects (%),HEK-293T; [5],8%
same,Population Membrane Permeable-Phenotype (%),HEK-293T; [5],4% and 5%
same,Population Mitochondria Different-Phenotype (%),HEK-293T; [5],1% and 0%
same,Population Mitotic Cells (%),HEK-293T; [5],77% and 86%
same,Population Normal (%),HEK-293T; [5],91%
same,Population Pyknosed Nuclei (%),HEK-293T; [5],3% and 2%
same,Population Tubulin-Different-Phenotype (%),HEK-293T; [5],5%
same,Total Cell Count,HEK-293T; [5],2229 and 2490
same,Population Apoptotic (%),HEK-293T; [6],6% and 13%
same,Population Fragmented Nuclei (%),HEK-293T; [6],25% and 16%
same,Population Healthy Nuclei (%),HEK-293T; [6],73% and 80%
same,Population Hoechst High Intensity Objects (%),HEK-293T; [6],9% and 8%
same,Population Membrane Permeable-Phenotype (%),HEK-293T; [6],11% and 5%
same,Population Mitochondria Different-Phenotype (%),HEK-293T; [6],0%
same,Population Mitotic Cells (%),HEK-293T; [6],93% and 86%
same,Population Normal (%),HEK-293T; [6],91%
same,Population Pyknosed Nuclei (%),HEK-293T; [6],1% and 2%
same,Population Tubulin-Different-Phenotype (%),HEK-293T; [6],15% and 21%
same,Total Cell Count,HEK-293T; [6],3510 and 2285
same,Population Apoptotic (%),U2OS; [1],66% and 64%
same,Population Fragmented Nuclei (%),U2OS; [1],11% and 5%
same,Population Healthy Nuclei (%),U2OS; [1],80% and 84%
same,Population Hoechst High Intensity Objects (%),U2OS; [1],0%
same,Population Membrane Permeable-Phenotype (%),U2OS; [1],3% and 2%
same,Population Mitochondria Different-Phenotype (%),U2OS; [1],3% and 0%
same,Population Mitotic Cells (%),U2OS; [1],33% and 36%
same,Population Normal (%),U2OS; [1],100%
same,Population Pyknosed Nuclei (%),U2OS; [1],8% and 9%
same,Population Tubulin-Different-Phenotype (%),U2OS; [1],100% and 92%
same,Population Apoptotic (%),U2OS; [2],75% and 37%
same,Population Healthy Nuclei (%),U2OS; [2],68% and 84%
same,Population Hoechst High Intensity Objects (%),U2OS; [2],0%
same,Population Membrane Permeable-Phenotype (%),U2OS; [2],0% and 1%
same,Population Mitochondria Different-Phenotype (%),U2OS; [2],0%
same,Population Mitotic Cells (%),U2OS; [2],25% and 62%
same,Population Normal (%),U2OS; [2],100%
same,Population Pyknosed Nuclei (%),U2OS; [2],5% and 11%
same,Population Tubulin-Different-Phenotype (%),U2OS; [2],80% and 94%
same,Population Apoptotic (%),U2OS; [3],75% and 54%
same,Population Fragmented Nuclei (%),U2OS; [3],7% and 2%
same,Population Healthy Nuclei (%),U2OS; [3],82% and 88%
same,Population Hoechst High Intensity Objects (%),U2OS; [3],0%
same,Population Membrane Permeable-Phenotype (%),U2OS; [3],3%
same,Population Mitochondria Different-Phenotype (%),U2OS; [3],3% and 1%
same,Population Mitotic Cells (%),U2OS; [3],25% and 45%
same,Population Normal (%),U2OS; [3],100%
same,Population Pyknosed Nuclei (%),U2OS; [3],10% and 8%
same,Population Tubulin-Different-Phenotype (%),U2OS; [3],100% and 92%
same,Population Apoptotic (%),U2OS; [4],50% and 66%
same,Population Healthy Nuclei (%),U2OS; [4],70% and 88%
same,Population Hoechst High Intensity Objects (%),U2OS; [4],0%
same,Population Membrane Permeable-Phenotype (%),U2OS; [4],1% and 2%
same,Population Mitochondria Different-Phenotype (%),U2OS; [4],1% and 0%
same,Population Mitotic Cells (%),U2OS; [4],50% and 33%
same,Population Normal (%),U2OS; [4],100%
same,Population Pyknosed Nuclei (%),U2OS; [4],6%
same,Population Tubulin-Different-Phenotype (%),U2OS; [4],92%
same,Population Apoptotic (%),U2OS; [5],33% and 43%
same,Population Fragmented Nuclei (%),U2OS; [5],4% and 3%
same,Population Healthy Nuclei (%),U2OS; [5],89% and 91%
same,Population Hoechst High Intensity Objects (%),U2OS; [5],0%
same,Population Membrane Permeable-Phenotype (%),U2OS; [5],0% and 1%
same,Population Mitochondria Different-Phenotype (%),U2OS; [5],0%
same,Population Mitotic Cells (%),U2OS; [5],66% and 56%
same,Population Normal (%),U2OS; [5],100%
same,Population Pyknosed Nuclei (%),U2OS; [5],5% and 4%
same,Population Tubulin-Different-Phenotype (%),U2OS; [5],100% and 94%
same,Population Apoptotic (%),U2OS; [6],58%
same,Population Fragmented Nuclei (%),U2OS; [6],12% and 3%
same,Population Healthy Nuclei (%),U2OS; [6],79% and 90%
same,Population Hoechst High Intensity Objects (%),U2OS; [6],0%
same,Population Membrane Permeable-Phenotype (%),U2OS; [6],0% and 2%
same,Population Mitochondria Different-Phenotype (%),U2OS; [6],0%
same,Population Mitotic Cells (%),U2OS; [6],41%
same,Population Normal (%),U2OS; [6],99%
same,Population Pyknosed Nuclei (%),U2OS; [6],8% and 6%
same,Population Tubulin-Different-Phenotype (%),U2OS; [6],89% and 95%
same,Population Apoptotic (%),Fibroblast; [1],50% and 60%
same,Population Fragmented Nuclei (%),Fibroblast; [1],6% and 11%
same,Population Healthy Nuclei (%),Fibroblast; [1],57% and 79%
same,Population Hoechst High Intensity Objects (%),Fibroblast; [1],0%
same,Population Membrane Permeable-Phenotype (%),Fibroblast; [1],5% and 2%
same,Population Mitochondria Different-Phenotype (%),Fibroblast; [1],0% and 2%
same,Population Mitotic Cells (%),Fibroblast; [1],50% and 40%
same,Population Normal (%),Fibroblast; [1],99% and 100%
same,Population Tubulin-Different-Phenotype (%),Fibroblast; [1],5% and 3%
same,Total Cell Count,Fibroblast; [1],128 and 228
same,Population Apoptotic (%),Fibroblast; [2],35% and 25%
same,Population Fragmented Nuclei (%),Fibroblast; [2],12% and 18%
same,Population Healthy Nuclei (%),Fibroblast; [2],79% and 75%
same,Population Hoechst High Intensity Objects (%),Fibroblast; [2],0%
same,Population Membrane Permeable-Phenotype (%),Fibroblast; [2],6% and 5%
same,Population Mitochondria Different-Phenotype (%),Fibroblast; [2],1%
same,Population Mitotic Cells (%),Fibroblast; [2],64% and 75%
same,Population Normal (%),Fibroblast; [2],100%
same,Population Pyknosed Nuclei (%),Fibroblast; [2],8% and 6%
same,Population Tubulin-Different-Phenotype (%),Fibroblast; [2],15% and 8%
same,Total Cell Count,Fibroblast; [2],167 and 192
same,Population Apoptotic (%),Fibroblast; [3],67% and 52%
same,Population Fragmented Nuclei (%),Fibroblast; [3],3% and 13%
same,Population Healthy Nuclei (%),Fibroblast; [3],64% and 76%
same,Population Hoechst High Intensity Objects (%),Fibroblast; [3],0%
same,Population Membrane Permeable-Phenotype (%),Fibroblast; [3],7% and 2%
same,Population Mitochondria Different-Phenotype (%),Fibroblast; [3],1% and 0%
same,Population Mitotic Cells (%),Fibroblast; [3],32% and 47%
same,Population Normal (%),Fibroblast; [3],99% and 100%
same,Population Tubulin-Different-Phenotype (%),Fibroblast; [3],9% and 1%
same,Total Cell Count,Fibroblast; [3],128 and 230
same,Population Fragmented Nuclei (%),Fibroblast; [4],11% and 14%
same,Population Healthy Nuclei (%),Fibroblast; [4],81%
same,Population Hoechst High Intensity Objects (%),Fibroblast; [4],0%
same,Population Membrane Permeable-Phenotype (%),Fibroblast; [4],3%
same,Population Mitochondria Different-Phenotype (%),Fibroblast; [4],0% and 1%
same,Population Mitotic Cells (%),Fibroblast; [4],36% and 85%
same,Population Normal (%),Fibroblast; [4],100%
same,Population Pyknosed Nuclei (%),Fibroblast; [4],6% and 3%
same,Population Tubulin-Different-Phenotype (%),Fibroblast; [4],8% and 9%
same,Total Cell Count,Fibroblast; [4],171 and 193
same,Population Apoptotic (%),Fibroblast; [5],79% and 52%
same,Population Fragmented Nuclei (%),Fibroblast; [5],9% and 16%
same,Population Healthy Nuclei (%),Fibroblast; [5],65% and 75%
same,Population Hoechst High Intensity Objects (%),Fibroblast; [5],0%
same,Population Membrane Permeable-Phenotype (%),Fibroblast; [5],3% and 1%
same,Population Mitochondria Different-Phenotype (%),Fibroblast; [5],0%
same,Population Mitotic Cells (%),Fibroblast; [5],20% and 47%
same,Population Normal (%),Fibroblast; [5],99% and 100%
same,Population Tubulin-Different-Phenotype (%),Fibroblast; [5],3% and 2%
same,Total Cell Count,Fibroblast; [5],133 and 248
same,Population Apoptotic (%),Fibroblast; [6],40% and 36%
same,Population Fragmented Nuclei (%),Fibroblast; [6],15% and 21%
same,Population Healthy Nuclei (%),Fibroblast; [6],81% and 73%
same,Population Hoechst High Intensity Objects (%),Fibroblast; [6],0%
same,Population Membrane Permeable-Phenotype (%),Fibroblast; [6],2% and 1%
same,Population Mitochondria Different-Phenotype (%),Fibroblast; [6],0%
same,Population Mitotic Cells (%),Fibroblast; [6],60% and 63%
same,Population Normal (%),Fibroblast; [6],100%
same,Population Pyknosed Nuclei (%),Fibroblast; [6],2% and 5%
same,Population Tubulin-Different-Phenotype (%),Fibroblast; [6],6% and 5%
same,Total Cell Count,Fibroblast; [6],171 and 213
